Source: ChEMBL document CHEMBL1275331, “Discovery of a novel 5-HT(3) antagonist/5-HT(1A) agonist 3-amino-5,6,7,8-tetrahydro-2-{4-[4-(quinolin-2-yl)piperazin-1-yl]butyl}quinazolin-4(3H)-one (TZB-30878) as an orally bioavailable agent for irritable bowel syndrome” (J Med Chem, 2010)
pEC50, pIC50: −log10 of the molar value. One block for each compound: values may come before it. Active and inactive are the calls of the source. The calls are words filed in the database; no cut-off is given here.

What was measured:
Rattus norvegicus [1] = assay: Reduction in wrap restraint stress-induced defecation in rat diarrhea-predominant irritable bowel syndrome model at 30 to 100 mg/kg, po administered 1 hr prior to induction of stress; format: functional, organism-based
Method in brief: (§1)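 Lightly anesthetized rats had upper bodies wrapped with adhesive tape, then returned to observation cages; feces counted 1 h after wrapping. Compound or vehicle given orally 1 h before restraint; unwrapped animals as normal group. n = 8 per group, mean (SD); Wilcoxon and nonparametric Dunnett's tests.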

Rattus norvegicus [2] = assay: Reduction in wrap restraint stress-induced defecation in rat diarrhea-predominant irritable bowel syndrome model at 1 to 10 mg/kg, po administered 1 hr prior to induction of stress; format: functional, organism-based; method in brief: as §1
[3] = biological target: T1, 5-hydroxytryptamine receptor 3A (Homo sapiens, UniProt P46098); assay: Displacement of [3H]BRL-43694 from human 5HT3 receptor expressed in HEK293 cells by liquid scintillation counting; format: cell-based
T1 sequence (P46098 whole entry): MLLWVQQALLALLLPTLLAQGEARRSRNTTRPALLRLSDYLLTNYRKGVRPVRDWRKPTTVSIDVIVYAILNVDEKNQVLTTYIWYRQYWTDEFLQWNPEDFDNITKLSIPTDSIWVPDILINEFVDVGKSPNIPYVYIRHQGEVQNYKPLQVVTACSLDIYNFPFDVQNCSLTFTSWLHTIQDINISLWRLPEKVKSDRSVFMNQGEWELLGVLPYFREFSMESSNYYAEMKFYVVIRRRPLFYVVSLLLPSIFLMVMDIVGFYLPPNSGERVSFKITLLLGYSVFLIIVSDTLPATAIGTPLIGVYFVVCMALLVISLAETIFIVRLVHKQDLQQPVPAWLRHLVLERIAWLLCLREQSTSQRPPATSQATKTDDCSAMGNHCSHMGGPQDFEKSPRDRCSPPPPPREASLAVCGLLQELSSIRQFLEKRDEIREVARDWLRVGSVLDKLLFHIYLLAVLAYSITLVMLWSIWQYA
Method in brief: (§2)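 HEK-293 membranes expressing human 5-HT3 were incubated with 0.5 nmol/L [3H]BRL-43694 (final) for 60 min at 25 °C. Buffer: 50 mM Tris-HCl, 5 mM MgCl2, 1 mM EDTA, pH 7.5. Compound came from 270 μmol/L DMSO stock, diluted in buffer. Filtration was through GF/B presoaked in 0.5% polyethyleneimine, with two cold Tris washes. Run in duplicate or triplicate; percent inhibition calculated.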

[4] = biological target: T2, 5-hydroxytryptamine receptor 1A (Homo sapiens, UniProt P08908); assay: Displacement of [3H]8-OH-DPAT from human 5HT1A receptor expressed in CHO cells by liquid scintillation counting; format: cell-based
T2 sequence (P08908 whole entry): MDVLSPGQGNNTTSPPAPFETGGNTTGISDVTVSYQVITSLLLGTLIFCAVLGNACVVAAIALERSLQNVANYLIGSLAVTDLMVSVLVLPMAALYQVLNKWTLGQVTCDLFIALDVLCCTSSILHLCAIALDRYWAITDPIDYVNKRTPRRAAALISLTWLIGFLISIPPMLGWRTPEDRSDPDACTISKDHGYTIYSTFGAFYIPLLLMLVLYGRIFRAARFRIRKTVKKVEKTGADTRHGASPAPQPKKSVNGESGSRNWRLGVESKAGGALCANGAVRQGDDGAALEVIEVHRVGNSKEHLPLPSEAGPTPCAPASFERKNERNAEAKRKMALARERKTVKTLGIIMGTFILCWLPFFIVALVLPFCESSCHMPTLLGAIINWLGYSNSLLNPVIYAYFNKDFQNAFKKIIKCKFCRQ
Method in brief: (§3)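 CHO-cell membranes with human 5-HT1A were incubated with 0.25 nmol/L [3H]8-OH-DPAT (final) for 60 min at 27 °C. Buffer: 50 mM Tris-HCl, 10 mM MgSO4, 0.5 mM EDTA, 0.1% ascorbic acid, pH 7.4. Compound came from 270 μmol/L DMSO stock, diluted in buffer. Filtration was through GF/C presoaked in 0.3% polyethyleneimine, with two cold Tris washes. Run in duplicate or triplicate; percent inhibition of binding calculated.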

[5] = biological target: T2, 5-hydroxytryptamine receptor 1A; assay: Agonist activity at human cloned 5HT1A receptor expressed in CHO cells assessed as stimulation of [35S]GTPgammaS binding after 30 mins by liquid scintillation counting; format: functional, cell-based
Method in brief: (§4)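 Membranes from CHO cells expressing human 5-HT1A were diluted in 20 mM HEPES/3 mM MgCl2/120 mM NaCl, pH 7.4. They were preincubated with 20 μM GDP and test drug for 20 min at 30 °C, then held on ice for 15 min. [35S]GTPγS (100 pM) was added for 30 min at 30 °C. Samples were filtered, washed with cold HEPES/MgCl2 buffer, and bound radioactivity counted; EC50 and Emax reported.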

[6] = biological target: T3, 5-hydroxytryptamine receptor 1A (Homo sapiens) (UniProt P08908); assay: Agonist activity at human cloned 5HT1A receptor expressed in CHO cells assessed as stimulation of [35S]GTPgammaS binding at 900 uL after 30 mins by liquid scintillation counting; format: functional, cell-based; method in brief: as §4
T3 sequence (whole entry): T2 sequence (P08908 whole entry)

[7] = biological target: T4, 5-hydroxytryptamine receptor 3A (Cavia porcellus) (UniProt O70212); assay: Inhibition of 5HT3 receptor-mediated contraction of guinea pig ileum at 1 umol/L after 20 mins relative to control; format: tissue-based
T4 sequence (whole entry): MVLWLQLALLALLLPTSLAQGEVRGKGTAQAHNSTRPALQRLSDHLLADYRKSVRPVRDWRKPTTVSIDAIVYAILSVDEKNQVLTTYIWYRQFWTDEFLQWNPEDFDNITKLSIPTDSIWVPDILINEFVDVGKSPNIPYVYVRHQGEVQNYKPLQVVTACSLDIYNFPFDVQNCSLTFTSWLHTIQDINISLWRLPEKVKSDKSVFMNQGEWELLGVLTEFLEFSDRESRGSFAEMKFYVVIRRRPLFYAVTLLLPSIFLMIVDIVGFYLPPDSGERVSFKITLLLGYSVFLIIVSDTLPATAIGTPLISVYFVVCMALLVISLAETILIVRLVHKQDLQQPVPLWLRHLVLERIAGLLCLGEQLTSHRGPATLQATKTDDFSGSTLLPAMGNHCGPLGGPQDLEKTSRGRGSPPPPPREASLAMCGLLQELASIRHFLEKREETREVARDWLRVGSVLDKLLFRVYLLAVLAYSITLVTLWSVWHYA
Method in brief: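 Ileum strips in Tyrode solution at 37 °C, gassed 5% CO2/95% O2, isotonic contractions under 1 g load. After at least 3 stable contractions to 10 μM 2-methyl-5-HT, tissue exposed to compound or DMSO vehicle for 20 min, then 10 μM 2-methyl-5-HT re-added; contraction expressed as % inhibition of control.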

[8] = Drug level in Sprague-Dawley rat brain at 3 mg/kg, po after 2 hrs by HPLC analysis; format: ADME, organism-based; design: dose 3 mg/kg, route oral; conditions: read-out: Drug uptake
Method in brief: (§5)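 Total compound concentration was measured in brain and blood at 2, 4 and 8 h after a single oral 3 mg/kg dose. Brain/blood ratio was also derived. Values are mean ± SD of three rats.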

[9] = Drug level in Sprague-Dawley rat blood at 3 mg/kg, po after 2 hrs by HPLC analysis; format: ADME, organism-based; design: dose 3 mg/kg, route oral; conditions: whole blood, read-out: Drug uptake; method in brief: as §5
[10] = Ratio of drug level in brain to blood in Sprague-Dawley rat at 3 mg/kg, po after 2 hrs; format: ADME, organism-based; design: dose 3 mg/kg, route oral
Method in brief: (§6)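 Rats dosed 3 mg/kg orally; total compound levels measured in brain and blood at 2, 4 and 8 h, brain/blood ratio derived. Mean ± SD of three rats.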

[11] = Drug level in Sprague-Dawley rat brain at 3 mg/kg, po after 4 hrs by HPLC analysis; format: ADME, organism-based; design: dose 3 mg/kg, route oral; conditions: read-out: Drug uptake; method in brief: as §5
[12] = Drug level in Sprague-Dawley rat blood at 3 mg/kg, po after 4 hrs by HPLC analysis; format: ADME, organism-based; design: dose 3 mg/kg, route oral; conditions: whole blood, read-out: Drug uptake; method in brief: as §5
[13] = Ratio of drug level in brain to blood in Sprague-Dawley rat at 3 mg/kg, po after 4 hrs; format: ADME, organism-based; design: dose 3 mg/kg, route oral; method in brief: as §6
[14] = Drug level in Sprague-Dawley rat brain at 3 mg/kg, po after 8 hrs by HPLC analysis; format: ADME, organism-based; design: dose 3 mg/kg, route oral; conditions: read-out: Drug uptake; method in brief: as §5
[15] = Drug level in Sprague-Dawley rat blood at 3 mg/kg, po after 8 hrs by HPLC analysis; format: ADME, organism-based; design: dose 3 mg/kg, route oral; conditions: whole blood, read-out: Drug uptake; method in brief: as §5
[16] = Ratio of drug level in brain to blood in Sprague-Dawley rat at 3 mg/kg, po after 8 hrs; format: ADME, organism-based; design: dose 3 mg/kg, route oral; method in brief: as §6
Rattus norvegicus [17] = assay: Induction of 5HT1A receptor-mediated lower lip retraction behavior in rat at 10 mg/kg, iv after 30 mins; format: functional, organism-based; design: dose 10 mg/kg
Method in brief: (§7)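 Rats were conditioned to test procedures over 2 weeks and acclimated to the test cage for 1 h. Vehicle was saline containing diluted HCl. Lower lip retraction and flat body posture were scored on a 0–3 scale at 5, 10, 20 and 30 min after dosing.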

Rattus norvegicus [18] = assay: Induction of 5HT1A receptor-mediated behavioral activity in rat assessed as appearance of flat body posture at 10 mg/kg, iv after 30 mins; format: functional, organism-based; design: dose 10 mg/kg; method in brief: as §7
Rattus norvegicus [19] = assay: Effect on 5HT1A receptor-mediated hypothermic effect in rat assessed as change in rectal temperature at 10 mg/kg, iv after 30 mins; format: functional, organism-based; design: dose 10 mg/kg
Method in brief: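 Rats were conditioned over 2 weeks and acclimated to the cage for 1 h before dosing (vehicle: saline with diluted HCl). Rectal temperature was recorded with a thermistor probe inserted 3 cm, before and 30 min after administration. The change in temperature was reported.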

Rattus norvegicus [20] = assay: […] activity in rat assessed as inhibition of 5HT-induced bradycardia at 10 ug/kg, iv by von Benzold-Jarisch reflex assay; format: functional
[21] = biological target: Adrenergic receptor alpha-1 (Rattus norvegicus) (UniProt P15823+P23944+P43140); assay: Inhibition of rat alpha1 adrenergic receptor at 0.1 uM
[22] = biological target: 5-hydroxytryptamine receptor 2A (Rattus norvegicus) (UniProt P14842); assay: Inhibition of rat 5HT2 receptor AT 0.1 uM
Sequence of 5-hydroxytryptamine receptor 2A (Rattus norvegicus) (P14842 whole entry): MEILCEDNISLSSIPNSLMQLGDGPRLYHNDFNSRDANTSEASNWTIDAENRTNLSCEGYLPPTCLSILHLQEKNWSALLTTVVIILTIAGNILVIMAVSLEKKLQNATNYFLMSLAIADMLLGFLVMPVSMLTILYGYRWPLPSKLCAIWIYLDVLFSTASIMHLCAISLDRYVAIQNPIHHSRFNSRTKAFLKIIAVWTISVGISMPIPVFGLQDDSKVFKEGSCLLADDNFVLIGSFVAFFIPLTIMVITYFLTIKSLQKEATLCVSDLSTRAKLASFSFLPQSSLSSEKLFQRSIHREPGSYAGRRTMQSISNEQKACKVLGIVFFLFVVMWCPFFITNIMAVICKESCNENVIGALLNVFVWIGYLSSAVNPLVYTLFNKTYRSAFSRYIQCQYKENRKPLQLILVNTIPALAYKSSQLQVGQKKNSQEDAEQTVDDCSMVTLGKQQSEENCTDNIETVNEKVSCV

[23] = biological target: T3, 5-hydroxytryptamine receptor 1A (Homo sapiens); assay: Displacement of [3H]8-OH-DPAT from human 5HT1A receptor expressed in CHO cells at 100 nM by liquid scintillation counting; format: cell-based; method in brief: as §3
[24] = biological target: T3, 5-hydroxytryptamine receptor 1A (Homo sapiens); assay: Displacement of [3H]8-OH-DPAT from human 5HT1A receptor expressed in CHO cells at 1000 nM by liquid scintillation counting; format: cell-based; method in brief: as §3
[25] = biological target: T5, 5-hydroxytryptamine receptor 3A (Homo sapiens) (UniProt P46098); assay: Displacement of [3H]BRL-43694 from human 5HT3 receptor expressed in HEK293 cells at 100 nM by liquid scintillation counting; format: cell-based; method in brief: as §2
T5 sequence (whole entry): T1 sequence (P46098 whole entry)

[26] = biological target: T5, 5-hydroxytryptamine receptor 3A (Homo sapiens); assay: Displacement of [3H]BRL-43694 from human 5HT3 receptor expressed in HEK293 cells at 1000 nM by liquid scintillation counting; format: cell-based; method in brief: as §2

SMILES: O=C1[C@@H]2[C@H]3CC[C@H](C3)[C@@H]2C(=O)N1CCCCN1CCN(c2ncccn2)CC1
inhibition (Rattus norvegicus [1]): inactive

SMILES: Cc1[nH]cnc1CN1CCc2c(c3ccccc3n2C)C1=O
inhibition (Rattus norvegicus [2]): Active

pIC50 [3]: 7.34
pIC50 [4]: > 8.00
pEC50 [5]: 7.51
Emax [6]: 94.7%
inhibition [7]: 90.1%
concentration at 2 h [8]: 685 nM
concentration at 2 h [9]: 97.4 nM
Kp at 2 h [10]: 7.11
concentration at 4 h [11]: 367 nM
concentration at 4 h [12]: 55.5 nM
Kp at 4 h [13]: 6.59
concentration at 8 h [14]: 204 nM
concentration at 8 h [15]: 28.3 nM
Kp at 8 h [16]: 7.65
inhibition [21]: 63%
inhibition [22]: 78%
SMILES: Nn1c(CCCCN2CCN(c3ccc4ccccc4n3)CC2)nc2ccccc2c1=O
Activity (Rattus norvegicus [17]): Active
Activity (Rattus norvegicus [18]): Active
deltaT (Rattus norvegicus [19]): -1.9 °C
inhibition in vivo at 0.01 mg/kg (Rattus norvegicus [20]): 21.9%

inhibition [23]: 76.9%
inhibition [24]: 96.3%
inhibition [25]: 1.4%
inhibition [26]: 18.4%
SMILES: Nn1c(=O)c2c(nc1[C@H]1CC[C@H](N3CCN(c4ccc5ccccc5n4)CC3)CC1)CCCC2
